Entries after “also recorded” stand apart in the source; their conditions may differ.
Tests used:
[1] = Plasma pharmacokinetics after single rising oral doses of BI 409306; assay type: in vivo, human; settings: for AUC0–∞ ratio of tablet to solution: EM; for Cl F^−1: geometric mean (gCV%)
How it was run: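 Healthy males (21–50 y), CYP2C19-genotyped as homozygous EMs or PMs, given single oral doses after a ≥10 h fast: solution 0.5–5 mg, tablets 10–350 mg; PMs given 10 mg, then 100 mg tablet. Tablet/solution crossover at 5 and 50 mg. Plasma sampled −2 h to 24 h (48, 72 h if ≥10 mg). HPLC-MS/MS with isotope-labelled internal standard. Noncompartmental analysis; log-scale ANOVA for formulation and genotype.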

[2] = Urinary excretion after single oral doses of BI 409306; assay type: in vivo, human; settings: for fe0–4: urine 0 h to 4 h, geometric mean (gCV%)
How it was run: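 Drug amounts were measured by HPLC-MS/MS, giving amounts and fractions excreted per interval. Dose proportionality of Ae0–4 was tested by linear regression in EMs and by a mixed-effects linear model in PMs, with a 95% CI on the slope.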

healthy male subjects = assay: Safety and tolerability; assay type: in vivo, human
How it was run: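 Randomized, double-blind, placebo-controlled single-dose escalation, 3:1 active:placebo (six and two per group). Males 21–50 y, BMI 18.5–29.9 kg m−2, CYP2C19 EMs or PMs, dosed four per day ≥1 h apart, ≥5 days between levels. Monitored AEs, laboratory tests, physical exam, vital signs, cardiac monitoring, 12-lead ECG and 16-item Bond–Lader 100 mm mood VAS. Investigators rated tolerability on a four-point scale. Descriptive statistics.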

rat hippocampal slices = settings: cited from earlier work
[3] = preclinical studies; cited from earlier work
[4] = system: patients with mild-to-moderate probable AD; settings: cited from earlier work
[5] = after administration of 50 mg tablets
[6] = dose levels of 10 mg and 100 mg
[7] = single oral dose 2 mg sol EM (n = 6)
[8] = single oral dose 5 mg sol EM (n = 6)
[9] = single oral dose 5 mg tab EM (n = 6)
[10] = single oral dose 10 mg tab EM (n = 6)
[11] = single oral dose 10 mg tab PM (n = 6)
[12] = single oral dose 50 mg sol EM (n = 8)
[13] = single oral dose 50 mg tab EM (n = 6)
[14] = single oral dose 100 mg tab EM (n = 5)
[15] = single oral dose 100 mg tab PM (n = 6)
[16] = single oral dose 200 mg tab EM (n = 6)
[17] = single oral dose 350 mg tab EM (n = 6)

In the case of O=c1[nH]c(Cc2ccccn2)nc2c1cnn2C1CCOCC1 [BI 409306], the “AUC0–∞ ratio of tablet to solution” value ([1]; 5 mg dose, 90% CI: 87.6%, 111%) is reported as 98.5%, the “ratio (CYP2C19 PM to EM) of Cmax” value ([1]; 10 mg dose, 90% CI: 125%, 401%) is reported as 224% and the “ratio (CYP2C19 PM to EM) of AUC0–∞” value ([1]; 10 mg dose, 90% CI: 291%, 843%) is reported as 496%. For the same compound, the “AUC0–∞ ratio of tablet to solution” value ([1]; 50 mg dose, 90% CI: 59.6%, 119%) was 84.2%, the “ratio (CYP2C19 PM to EM) of Cmax” value ([1]; 100 mg dose, 90% CI: 124%, 421%) was 228% and the “ratio (CYP2C19 PM to EM) of AUC0–∞” value ([1]; 100 mg dose, 90% CI: 254%, 677%) was 415%. The “reduction of gMean AUC, tablet versus oral solution” value [1, 5] was “approximately 16%”, the “reduction of gMean Cmax, tablet versus oral solution” value [1, 5] was “approximately 20%” and the “time following dose within which BI 409306 was eliminated” value ([1]; all DGs) was no more than 24 h. The “AUC0–∞ in CYP2C19 PMs compared with EMs” value [1, 6] was 4.1–5.0 fold, the “Cmax in CYP2C19 PMs compared with EMs” value [1, 6] was 2.2–2.3 fold and the “Cl F^−1” value ([1]; single oral dose 0.5 mg sol EM (n = 6)) was 6770 (50.4) ml min^−1. For the same compound, the “Cl F^−1” value [1, 7] was 5130 (41.3) ml min^−1, the “Cl F^−1” value [1, 8] was 3490 (27.0) ml min^−1 and the “Cl F^−1” value [1, 9] was 3540 (32.2) ml min^−1. For the same compound, the “Cl F^−1” value [1, 10] was 5580 (69.8) ml min^−1, the “Cl F^−1” value [1, 11] was 1120 (35.5) ml min^−1 and the “Cl F^−1” value ([1]; single oral dose 25 mg tab EM (n = 6)) was 3810 (49.4) ml min^−1. The “Cl F^−1” value [1, 12] was 4130 (42.9) ml min^−1, the “Cl F^−1” value [1, 13] was 4970 (82.0) ml min^−1 and the “Cl F^−1” value [1, 14] was 3660 (68.5) ml min^−1. The “Cl F^−1” value [1, 15] was 882 (21.4) ml min^−1, the “Cl F^−1” value [1, 16] was 2730 (44.4) ml min^−1 and the “Cl F^−1” value [1, 17] was 2350 (17.1) ml min^−1. For the same compound, the “urinary excretion of BI 409306” value ([2]; CYP2C19 EMs) was < 2 % of the dose, the “dose proportionality exponent β of the power model for Ae0–4” value ([2]; CYP2C19 EMs, entire dose range, 95% CI: 0.98, 1.12) was 1.05 and the “urinary excretion of BI 409306” value ([2]; CYP2C19 PMs) was “up to 2.68 % of the dose”. For the same compound, the “fe0–4” value [2, 7] was 0.483 (46.5) %, the “fe0–4” value [2, 8] was 0.583 (26.0) % and the “fe0–4” value [2, 9] was 0.611 (24.2) %. For the same compound, the “fe0–4” value [2, 10] was 0.461 (60.2) %, the “fe0–4” value [2, 11] was 1.30 (14.3) % and the “fe0–4” value [2, 12] was 0.594 (48.1) %. The “fe0–4” value [2, 13] was 0.523 (56.9) %, the “fe0–4” value [2, 14] was 0.597 (53.0) % and the “fe0–4” value [2, 15] was 1.78 (23.3) %. The “fe0–4” value [2, 16] was 0.676 (48.8) %, the “fe0–4” value [2, 17] was 0.786 (24.0) % and the “AE: Dizziness” value (healthy male subjects; 2 mg sol EM (n = 6)) was 1 (16.7) n (%). The “AE: Gastrointestinal disorders” value (healthy male subjects; 2 mg sol EM (n = 6)) was 1 (16.7) n (%), the “AE: Headache” value (healthy male subjects; 2 mg sol EM (n = 6)) was 1 (16.7) n (%) and the “AE: Nausea” value (healthy male subjects; 2 mg sol EM (n = 6)) was 1 (16.7) n (%). The “AE: Nervous system disorders” value (healthy male subjects; 2 mg sol EM (n = 6)) was 2 (33.3) n (%), the “AE: Headache” value (healthy male subjects; 5 mg tab EM (n = 6)) was 1 (16.7) n (%) and the “AE: Nervous system disorders” value (healthy male subjects; 5 mg tab EM (n = 6)) was 1 (16.7) n (%). For the same compound, the “AE: Diarrhoea” value (healthy male subjects; 10 mg tab PM (n = 6)) was 1 (16.7) n (%), the “AE: Gastrointestinal disorders” value (healthy male subjects; 10 mg tab PM (n = 6)) was 1 (16.7) n (%) and the “AE: Headache” value (healthy male subjects; 10 mg tab PM (n = 6)) was 2 (33.3) n (%). For the same compound, the “AE: Nervous system disorders” value (healthy male subjects; 10 mg tab PM (n = 6)) was 2 (33.3) n (%), the “AE: Cardiac disorders” value (healthy male subjects; 50 mg tab EM (n = 6)) was 1 (16.7) n (%) and the “AE: Extrasystoles” value (healthy male subjects; 50 mg tab EM (n = 6)) was 1 (16.7) n (%). The “AE: Palpitations” value (healthy male subjects; 50 mg tab EM (n = 6)) was 1 (16.7) n (%), the “AE: Chromatopsia” value (healthy male subjects; 100 mg tab PM (n = 6)) was 1 (16.7) n (%) and the “AE: Eye disorders” value (healthy male subjects; 100 mg tab PM (n = 6)) was 2 (33.3) n (%). For the same compound, the “AE: Headache” value (healthy male subjects; 100 mg tab PM (n = 6)) was 2 (33.3) n (%), the “AE: Nervous system disorders” value (healthy male subjects; 100 mg tab PM (n = 6)) was 2 (33.3) n (%) and the “AE: Photopsia” value (healthy male subjects; 100 mg tab PM (n = 6)) was 1 (16.7) n (%). The “AE: Presyncope” value (healthy male subjects; 100 mg tab PM (n = 6)) was 1 (16.7) n (%), the “AE: Headache” value (healthy male subjects; 200 mg tab EM (n = 6)) was 1 (16.7) n (%) and the “AE: Nervous system disorders” value (healthy male subjects; 200 mg tab EM (n = 6)) was 2 (33.3) n (%). The “AE: Photophobia” value (healthy male subjects; 200 mg tab EM (n = 6)) was 1 (16.7) n (%), the “AE: Photopsia” value (healthy male subjects; 200 mg tab EM (n = 6)) was 2 (33.3) n (%) and the “AE: Somnolence” value (healthy male subjects; 200 mg tab EM (n = 6)) was 1 (16.7) n (%). The “AE: Blurred vision” value (healthy male subjects; 350 mg tab EM (n = 6)) was 1 (16.7) n (%), the “AE: Cardiac disorders” value (healthy male subjects; 350 mg tab EM (n = 6)) was 1 (16.7) n (%) and the “AE: Chromatopsia” value (healthy male subjects; 350 mg tab EM (n = 6)) was 1 (16.7) n (%). The “AE: Dry mouth” value (healthy male subjects; 350 mg tab EM (n = 6)) was 1 (16.7) n (%), the “AE: Gastrointestinal disorders” value (healthy male subjects; 350 mg tab EM (n = 6)) was 2 (33.3) n (%) and the “AE: Nausea” value (healthy male subjects; 350 mg tab EM (n = 6)) was 1 (16.7) n (%). The “AE: Nervous system disorders” value (healthy male subjects; 350 mg tab EM (n = 6)) was 1 (16.7) n (%), the “AE: Photophobia” value (healthy male subjects; 350 mg tab EM (n = 6)) was 1 (16.7) n (%) and the “AE: Photopsia” value (healthy male subjects; 350 mg tab EM (n = 6)) was 2 (33.3) n (%). For the same compound, the “AE: Sinus tachycardia” value (healthy male subjects; 350 mg tab EM (n = 6)) was 1 (16.7) n (%), the “AE: Somnolence” value (healthy male subjects; 350 mg tab EM (n = 6)) was 1 (16.7) n (%) and the “dose up to which generally safe and well tolerated” value (healthy male subjects; CYP2C19 EM healthy male subjects) was “up to 350 mg”. For the same compound, the subjects with headache (healthy male subjects; CYP2C19 EMs treated with BI 409306, all dose groups) was “three”, the “subjects with photophobia/increased sensitivity to light” value (healthy male subjects; CYP2C19 EMs, all dose groups) was “three” and the “subjects with photopsia/flashing lights” value (healthy male subjects; CYP2C19 EMs, all dose groups) was “five”. The “dose up to which generally safe and well tolerated” value (healthy male subjects; CYP2C19 PM healthy male subjects) was “up to 100 mg”, the subjects with headache (healthy male subjects; CYP2C19 PMs treated with BI 409306 (10 mg and 100 mg)) was “four” and the “intensity of AEs” value (healthy male subjects; all AEs) was “mild to moderate”. For the same compound, the “B&L VAS scores: effects on mood, vigilance or stress levels” value (healthy male subjects; data not shown) was “no clinically relevant effects; also recorded: did not reveal any clinically relevant effects”, the “abnormalities in laboratory results, ECG findings or vital signs” value (healthy male subjects; exception: one episode of transient sinus tachycardia) was “No relevant abnormalities” and the “overall safety and tolerability” value (healthy male subjects; healthy male subjects, single rising doses) was “generally safe and well tolerated”. The “onset of nervous system and eye disorder AEs after administration” value (healthy male subjects; most frequently reported AEs) was 20 to 30 min, the “time within which AEs mostly resolved” value (healthy male subjects; nervous system and eye disorders) was 1 to 2 h and the “serious AEs” value (healthy male subjects; single doses 0.5–350 mg, EMs and PMs) was “No serious AEs occurred; also recorded: No serious AEs were reported”. The “highest (maximum) tolerated dose” value (healthy male subjects; single oral dose, CYP2C19 EMs) was 350 mg, the “synaptic plasticity (LTP)” value (rat hippocampal slices) was “enhancement of LTP” and the memory performance [3] was “improved memory performance”.

In the case of C[C@@H]1CN(Cc2ncccn2)C[C@H]1c1nc2c(cnn2C2CCOCC2)c(=O)[nH]1 [PF‐04447943, 6‐[(3S,4S)‐4‐methyl‐1‐(pyrimidin‐2‐ylmethyl)pyrrolidin‐3‐yl]‐1‐(tetrahydro‐2H‐pyran‐4‐yl)‐1,5‐dihydro‐4H‐pyrazolo[3,4‐d]pyrimidin‐4‐one], the “incidence of severe AEs” value [4] is listed as “comparable to that with placebo”.
